Assay results taken from ChEMBL document CHEMBL1133664, “Synthesis and evaluation of hydroxylated polyamine analogues as antiproliferatives” (J Med Chem, 2000).
pIC50, pKi: −log10 of the molar value.

Legend:
L1210 [1] = test: Effect of compound on Spermidine/Spermine N'-Acetyltransferase(SSAT) in L1210 cells; type: cell-based
Summary of the method: (§1)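 L1210 cells treated 48 h at 10 µM, or 2 µM for DENSPM. SSAT is quantified as [14C]-N1-acetylspermidine formed from spermidine and [14C]acetyl-CoA. Values are the mean of at least three experiments.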

L1210 [2] = test: Ki was estimated by competitive inhibition of [3H]SPD transport by L1210 cells; type: functional, cell-based, Mus musculus
Summary of the method: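 L1210 cells incubated 20 min at 37 °C in medium with 1-10 µM [3H]spermidine, alone or with 10, 25 or 50 µM analogue. Cells are then washed with cold medium containing 1 mM SPD, digested in NaOH at 60 °C and counted by scintillation. Ki is taken from substrate-competitive inhibition kinetics; values are means of two or three experiments.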

L1210 [3] = test: Spermine(SPM) levels in L1210 cells after 48 hr of treatment with the compound at the dose of 200 uM; type: functional, Mus musculus
Summary of the method: (§2)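 Log-phase L1210 cells treated 48 h, washed twice in ice-cold incomplete medium, extracted with 0.6 N perchloric acid and freeze-fractured three times. Polyamines are quantified by HPLC. PUT, SPD and SPM are expressed as percent of untreated control.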

[4] = target: T1, Ornithine decarboxylase (Mus musculus) (UniProt P00860); test: Effect of compound on Ornithine decarboxylase (ODC) […] in L1210 cells; type: cell-based
T1 sequence (whole entry): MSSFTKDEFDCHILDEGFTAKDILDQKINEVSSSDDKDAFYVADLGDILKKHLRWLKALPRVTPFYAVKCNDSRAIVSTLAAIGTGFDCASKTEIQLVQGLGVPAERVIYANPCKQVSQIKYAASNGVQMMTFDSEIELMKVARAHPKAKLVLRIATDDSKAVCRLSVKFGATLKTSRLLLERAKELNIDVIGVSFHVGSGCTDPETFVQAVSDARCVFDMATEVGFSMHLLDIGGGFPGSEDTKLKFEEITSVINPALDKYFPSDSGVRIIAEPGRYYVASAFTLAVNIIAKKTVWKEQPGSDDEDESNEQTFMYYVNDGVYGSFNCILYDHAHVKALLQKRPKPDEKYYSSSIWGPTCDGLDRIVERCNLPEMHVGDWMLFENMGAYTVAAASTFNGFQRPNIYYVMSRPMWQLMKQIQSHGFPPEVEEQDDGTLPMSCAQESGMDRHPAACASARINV
Summary of the method: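 L1210 cells treated 4 h at 1 µM, with an additional arm at 10 µM for 4 h. ODC activity is expressed as percent of untreated control. Each run includes untreated cells as negative control and a DEHSPM-treated positive control. Values are the mean of at least three experiments.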

[5] = test system: S-adenosylmethionine decarboxylase (Mus musculus); test: Effect of compound on S-Adenosyl-methionine decarboxylase in L1210 cells; parameters: unit not given here
L1210 [6] = test: Growth uM after 96 hours; type: functional, cell-based; settings: Mus musculus, L1210, 96 h
L1210 [7] = test: Spermine(SPM) levels in L1210 cells after 48 hr of treatment with the compound at the dose of 40 uM; type: functional, Mus musculus; summary of the method: as §2
L1210 [8] = test: Spermidine(SPD) levels in L1210 cells after 48 hr of treatment with the compound at the dose of 200 uM; type: functional, Mus musculus; summary of the method: as §2
L1210 [9] = test: Spermidine(SPD) levels in L1210 cells after 48 hr of treatment with the compound at the dose of 40 uM; type: functional, Mus musculus; summary of the method: as §2
L1210 [10] = test: Putrescine(PUT) levels in L1210 cells after 48 hr of treatment with the compound at the dose of 200 uMicroM; type: functional, Mus musculus; summary of the method: as §2
L1210 [11] = test: Growth uM after 48 hours; type: functional, cell-based; settings: Mus musculus, L1210, 48 h
L1210 [12] = test: Putrescine(PUT) levels in L1210 cells after 48 hr of treatment with the compound at the dose of 40 uM; type: functional, Mus musculus; summary of the method: as §2
L1210 [13] = test: Putrescine(PUT) levels in L1210 cells after 48 hr of treatment with the compound at the dose of 100 MicroM; type: functional, Mus musculus; summary of the method: as §2
L1210 [14] = test: Effect of compound on Spermidine/Spermine N'-Acetyltransferase (SSAT) in L1210 cells; type: cell-based; summary of the method: as §1
L1210 [15] = test: Growth inhibition of L1210 cells was measured in the presence of nine different concentrations: 0,0.03,0.1,0.3,1,3,10,30, and 100 uM after 48 hours; type: functional, cell-based; settings: Mus musculus, L1210, 48 h
Summary of the method: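 L1210 leukemia cells were kept in log growth in RPMI-1640 with 10% FBS, HEPES-MOPS and 1 mM aminoguanidine at 37 °C under 5% CO2. Cultures at 0.5-1.0 × 10^5 cells/mL were dosed with filtered aqueous compound and counted by Coulter counter at 48 h, then reseeded and counted again at 96 h.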

L1210 [16] = test: Spermidine(SPD) levels in L1210 cells after 48 hr of treatment with the compound at the dose of 100 uM; type: functional, Mus musculus; summary of the method: as §2
L1210 [17] = test: Spermine(SPM) levels in L1210 cells after 48 hr of treatment with the compound at the dose of 10 uM; type: functional, Mus musculus; summary of the method: as §2
L1210 [18] = test: Spermine(SPM) levels in L1210 cells after 48 hr of treatment with the compound at the dose of 100 uM; type: functional, Mus musculus; summary of the method: as §2
L1210 [19] = test: Putrescine(PUT) levels in L1210 cells after 48 hr of treatment with the compound at the dose of 10 uM; type: functional, Mus musculus; summary of the method: as §2
L1210 [20] = test: Spermidine(SPD) levels in L1210 cells after 48 hr of treatment with the compound at the dose of 10 uM; type: functional, Mus musculus; summary of the method: as §2
L1210 [21] = test: Putrescine(PUT) levels in L1210 cells after 48 hr of treatment with the compound at the dose of 0.15 uM; type: functional, Mus musculus; summary of the method: as §2
L1210 [22] = test: Spermidine(SPD) levels in L1210 cells after 48 hr of treatment with the compound at the dose of 0.75 uM; type: functional, Mus musculus; summary of the method: as §2
L1210 [23] = test: Spermine(SPM) levels in L1210 cells after 48 hr of treatment with the compound at the dose of 0.75 uM; type: functional, Mus musculus; summary of the method: as §2
L1210 [24] = test: Spermine(SPM) levels in L1210 cells after 48 hr of treatment with the compound at the dose of 0.15 uM; type: functional, Mus musculus; summary of the method: as §2
L1210 [25] = test: Spermidine(SPD) levels in L1210 cells after 48 hr of treatment with the compound at the dose of 0.15 uM; type: functional, Mus musculus; summary of the method: as §2
L1210 [26] = test: Putrescine(PUT) levels in L1210 cells after 48 hr of treatment with the compound at the dose of 0.75 uM; type: functional, Mus musculus; summary of the method: as §2
L1210 [27] = test: Spermidine(SPD) levels in L1210 cells after 48 hr of treatment with the compound at the dose of 2 uM; type: functional, Mus musculus; summary of the method: as §2
L1210 [28] = test: Spermine(SPM) levels in L1210 cells after 48 hr of treatment with the compound at the dose of 2 uM; type: functional, Mus musculus; summary of the method: as §2
L1210 [29] = test: Putrescine(PUT) levels in L1210 cells after 48 hr of treatment with the compound at the dose of 2 uM; type: functional, Mus musculus; summary of the method: as §2
[30] = in the assay text read “1 uM” for “10 uM”

Activity [4]	Activity [5]	pIC50 (L1210 [6])	pIC50 (L1210 [11])	Structure (SMILES)	Activity (L1210 [1])	pKi (L1210 [2])	Activity (L1210 [17])	Activity (L1210 [19])	Activity (L1210 [20])	other results
55	68	7.10	4.40	CCNCC[C@@H](O)CNCCCCNC[C@H](O)CCNCC	102	5.77				Activity (L1210 [3]): 104; Activity (L1210 [7]): 107; Activity (L1210 [8]): 13; Activity (L1210 [9]): 19; Activity (L1210 [10]): 4; Activity (L1210 [12]): 5
35				CCNC[C@@H](O)CNCCCNC[C@H](O)CNCC						
61				CCNC[C@H](O)CNCCCNC[C@@H](O)CNCC						
7	42			CCNCCCNCCCNCCCNCC [BIS(ETHYL)NORSPERMINE]						Activity (L1210 [13]): 0; Activity (L1210 [14]): 1470; pIC50 (L1210 [15]): 4.70; Activity (L1210 [16]): 6; Activity (L1210 [17]; [30]): 94; Activity (L1210 [18]): 30; Activity (L1210 [19]; [30]): 66; Activity (L1210 [20]; [30]): 46
7	41			CCNCCCCNCCCCNCCCCNCC [DIETHYLHOMOSPERMINE]	110		57	3	1	Activity (L1210 [21]): 97; Activity (L1210 [22]): 40; Activity (L1210 [23]): 101; Activity (L1210 [24]): 110; Activity (L1210 [25]): 91; Activity (L1210 [26]): 49
17	52	7.22	5.70	CCNCC[C@H](O)CNCCCCNC[C@@H](O)CCNCC [IVOSPEMIN]	114	5.62	53	3	4	Activity (L1210 [27]): 11; Activity (L1210 [28]): 62; Activity (L1210 [29]): 3
